These results are taken from ChEMBL document CHEMBL1132629, “Synthesis and anti-HIV and anti-HBV activities of 2'-fluoro-2', 3'-unsaturated L-nucleosides” (J Med Chem, 1999).

Experiment [1] relates to Human immunodeficiency virus 1. The experiment in a line: Evaluated for anti-HIV activity. Format: functional, organism-based. The gist of the method: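 Human peripheral blood mononuclear (PBM) cells infected with HIV-1; antiviral potency reported as EC50 (μM); AZT run as positive control.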
For another experiment, the system named is Hepatitis B virus. The experiment in a line: The EC50 value was measured on hepatitis B virus. Format: functional, organism-based. In a few lines:
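Anti-HBV activity assayed in 2.2.15 cells; EC50 (μM) reported.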

For the next experiment, the system named is Vero. Nature of the experiment: Inhibitory activity was evaluated in Vero cells. The conditions noted are these: Chlorocebus sabaeus. Format: functional, cell-based.
The test system of a further experiment is CCRF-CEM. The experiment in a line: Cytotoxicity was evaluated in CEM cells. The conditions noted are these: Homo sapiens.
The subject of the next experiment is PBMC. The experiment in a line: Cytotoxicity was evaluated in human peripheral blood mononuclear (PBM) cells.

In the case of `Nc1nc(Cl)c2ncn([C@H]3O[C@@H](CO)C=C3F)c2n1`, the concentration for a half-maximal effect (EC50) in experiment [1] was over 100 µM; in the experiment with Hepatitis B virus, over 10 µM. Also, the IC50 in the experiment on Vero, in the experiment on CCRF-CEM and with PBMC was over 100 µM throughout.
As to `Nc1nc(O)c2ncn([C@@H]3O[C@@H](CO)C=C3F)c2n1`, the EC50 in experiment [1] is 76.9 µM; in the experiment with Hepatitis B virus, over 10 µM. For the same molecule, the IC50 with Vero, in the experiment on CCRF-CEM and with PBMC was over 100 µM in each case.
As for `OC[C@H]1C=C(F)[C@@H](n2cnc3c(O)ncnc32)O1`, the EC50 in experiment [1] was 4.7 µM; with Hepatitis B virus it was over 10 µM. Moreover, the 50% inhibitory concentration (IC50) with Vero, in the experiment with CCRF-CEM and in the experiment with PBMC was over 100 µM in each case.
Take `Nc1ccn([C@H]2O[C@@H](CO)C=C2F)c(=O)n1`: the EC50 amounted to 0.51 µM in experiment [1] and 0.18 µM in the experiment with Hepatitis B virus. Moreover, the 50% inhibitory concentration (IC50) with Vero, in the experiment on CCRF-CEM and with PBMC was over 100 µM in each case.
`Nc1nc(Cl)c2ncn([C@@H]3O[C@@H](CO)C=C3F)c2n1`: the EC50 in experiment [1] was 14.5 µM; in the experiment with Hepatitis B virus, over 10 µM. Further, the IC50 in the experiment with Vero is over 100 µM; with CCRF-CEM, 28.2 µM; with PBMC, 26.6 µM.
Taken in the same sequence, the figures for `Nc1ncnc2c1ncn2[C@H]1O[C@@H](CO)C=C1F` were 1.5 µM, 1.7 µM, over 100 µM, over 100 µM and over 100 µM.
Taken in the same sequence, the figures for `Nc1nc(F)nc2c1ncn2[C@@H]1O[C@@H](CO)C=C1F` were over 100 µM, over 10 µM, over 100 µM, over 100 µM and over 100 µM.
As to `Cc1cn([C@H]2C[C@H](N=[N+]=[N-])[C@@H](CO)O2)c(=O)[nH]c1=O` [ZIDOVUDINE], the EC50 in the experiment on Hepatitis B virus is over 10 µM. This molecule came in with an IC50 in the experiment on PBMC of over 100 µM.
Turning to `O=c1ccn([C@@H]2O[C@@H](CO)C=C2F)c(=O)[nH]1`, the EC50 was over 100 µM in experiment [1] and over 10 µM in the experiment with Hepatitis B virus. Moreover, the IC50 in the experiment on Vero, in the experiment on CCRF-CEM and with PBMC was over 100 µM in each case.
With `Nc1nc(F)nc2c1ncn2[C@H]1O[C@@H](CO)C=C1F`, the EC50 was 2.2 µM in experiment [1] and over 10 µM with Hepatitis B virus. Moreover, the IC50 with Vero was 173 µM; with CCRF-CEM, 19.5 µM; in the experiment on PBMC, 25.8 µM.
The like results for `Nc1ccn([C@@H]2O[C@@H](CO)C=C2F)c(=O)n1` were, in that order, over 100 µM, over 10 µM, over 100 µM, over 100 µM and over 100 µM.
The like results for `O=c1ccn([C@H]2O[C@@H](CO)C=C2F)c(=O)[nH]1` were, in that order, over 100 µM, over 10 µM, over 100 µM, over 100 µM and over 100 µM.
In the case of `Nc1nc(O)c2ncn([C@H]3O[C@@H](CO)C=C3F)c2n1`, the EC50 in experiment [1] was over 100 µM; with Hepatitis B virus it was over 10 µM. In addition, the IC50 in the experiment with Vero, in the experiment with CCRF-CEM and in the experiment on PBMC was over 100 µM each time.
On to `Nc1nc(=O)n([C@@H]2O[C@@H](CO)C=C2F)cc1F`, for which the EC50 in experiment [1] is over 100 µM; in the experiment with Hepatitis B virus, over 10 µM. Besides, the IC50 in the experiment with Vero, in the experiment with CCRF-CEM and in the experiment on PBMC was over 100 µM throughout.
For `Nc1nc(=O)n([C@H]2O[C@@H](CO)C=C2F)cc1F`, the EC50 is 0.17 µM in experiment [1] and 0.225 µM in the experiment with Hepatitis B virus. Further, the half-inhibitory concentration (IC50) with Vero, in the experiment on CCRF-CEM and with PBMC was over 100 µM in each case.
On to `Cc1cn([C@H]2O[C@@H](CO)C=C2F)c(=O)[nH]c1=O`, for which the EC50 in experiment [1] is over 100 µM; in the experiment with Hepatitis B virus it was over 10 µM. The 50% inhibitory concentration (IC50) in the experiment on Vero, with CCRF-CEM and in the experiment with PBMC was over 100 µM each time.
Consider `Cc1cn([C@@H]2O[C@@H](CO)C=C2F)c(=O)[nH]c1=O`, for which the EC50 in experiment [1] was over 100 µM; in the experiment with Hepatitis B virus, over 10 µM. Further, the IC50 with Vero, in the experiment on CCRF-CEM and with PBMC was over 100 µM throughout.
On to `OC[C@H]1C=C(F)[C@H](n2cnc3c(O)ncnc32)O1`, for which the EC50 was over 100 µM in experiment [1] and over 10 µM in the experiment with Hepatitis B virus. Besides, the IC50 in the experiment on Vero, in the experiment on CCRF-CEM and in the experiment on PBMC was over 100 µM in each case.
For `Nc1ncnc2c1ncn2[C@@H]1O[C@@H](CO)C=C1F`, the EC50 in experiment [1] was 47.6 µM; with Hepatitis B virus, over 10 µM. Also, the IC50 in the experiment on Vero, with CCRF-CEM and in the experiment on PBMC was over 100 µM in each case.
